# Laboratory results taken from ChEMBL document CHEMBL4350958, “Rational Design of Short Peptide Variants by Using Kunitzin-RE, an Amphibian-Derived Bioactivity Peptide, for Acquired Potent Broad-Spectrum Antimicrobial and Improved Therapeutic Potential of Commensalism Coinfection of Pathogens” (J Med Chem, 2019).
# Experiments:
# [1] = system: Staphylococcus aureus; assay: Bactericidal activity against methicillin-resistant Staphylococcus aureus ATCC 43300 incubated for 24 hrs followed by replating on agar plate and measured after overnight incubation; assay type: functional; conditions: for MBC: ATCC 43300, 24 h, read-out: MBC>99.9
# How it was run: (§1)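 After the 24 h, 37 °C MHB microdilution MIC assay, 50 μL from each well was plated on agar and incubated overnight. MBC taken as lowest peptide concentration killing >99.9% of cells. At least three independent experiments, each with three technical replicates.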
# [2] = system: Escherichia coli; assay: Antibacterial activity against Escherichia coli ATCC 25922 measured after 18 to 24 hrs in presence of ZnCl2; assay type: functional
# [3] = system: Candida albicans; assay: Antifungal activity against Candida albicans cgmcc2.2086 measured after 48 hrs in presence of MgCl by broth microdilution method; assay type: functional
# [4] = system: Staphylococcus aureus; assay: Antibacterial activity against Staphylococcus aureus ATCC 29213 measured after 18 to 24 hrs in presence of MgCl2; assay type: functional
# [5] = system: Staphylococcus aureus; assay: Antibacterial activity against Staphylococcus aureus ATCC 29213 measured after 18 to 24 hrs in presence of ZnCl2; assay type: functional
# How it was run: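 MIC broth microdilution (MHB, 0.2% BSA peptide diluent, A492, 95% inhibition) run in the presence of physiological salts at final concentrations of 6 μM NH4Cl or 8 μM ZnCl2. Three independent assays, each with three technical replicates.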
# [6] = system: Escherichia coli; assay: Antibacterial activity against Escherichia coli ATCC 25922 measured after 18 to 24 hrs in presence of NaCl; assay type: functional
# [7] = system: Staphylococcus aureus; assay: Bactericidal activity against Staphylococcus aureus ATCC 25923 incubated for 24 hrs followed by replating on agar plate and measured after overnight incubation; assay type: functional; conditions: for MBC: ATCC 25923, 24 h, read-out: MBC>99.9; how it was run: as §1
# [8] = system: Staphylococcus aureus; assay: Antibacterial activity against Staphylococcus aureus ATCC 29213 measured after 18 to 24 hrs in presence of CaCl2; assay type: functional
# [9] = system: Pseudomonas aeruginosa; assay: Antibacterial activity against Pseudomonas aeruginosa ATCC 27853 measured after 24 hrs; assay type: functional
# How it was run: (§2)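 Broth microdilution adapted from NCCLS. Mid-log bacteria were diluted in MHB to a final (0.5–1) × 10^5 CFU mL−1. Peptides were serially diluted in 0.2% BSA and mixed with an equal volume of cells. After 24 h at 37 °C, MIC was read at A492 as the lowest concentration inhibiting 95% of growth. At least three independent experiments, each with three technical replicates.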
# [10] = system: Candida tropicalis; assay: Antifungal activity against Candida tropicalis cgmcc2.1975 measured after 48 hrs by broth microdilution method; assay type: functional
# How it was run: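 Modified CLSI M27-A2 microdilution. Yeast colonies were diluted in MOPS-buffered RPMI 1640 to a final (0.5–1) × 10^3 CFU mL−1 and mixed with an equal volume of peptide serially diluted in 0.2% BSA. After 48 h at 28 °C, MIC was read at A492 as the lowest concentration inhibiting 95% of growth. At least three independent experiments, each with three technical replicates.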
# [11] = Bactericidal activity against Salmonella pullorum ATCC 7913 incubated for 24 hrs followed by replating on agar plate and measured after overnight incubation; assay type: functional, Salmonella enterica subsp. enterica serovar Pullorum; conditions: Salmonella enterica, ATCC 7913, 24 h; read-out: MBC>99.9
# How it was run: (§3)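 Mid-log bacteria diluted in MHB to (0.5–1) × 10^5 CFU/mL and mixed 1:1 with peptide serially diluted in 0.2% BSA. After 24 h at 37 °C, 50 μL of each mixture was plated on agar and incubated overnight. MBC taken as the lowest concentration killing >99.9% of cells. At least three independent experiments, each with three technical replicates.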
# [12] = Therapeutic index, ratio of MHC10 for hemolytic activity in human RBC to MIC95 against Candida albicans cgmcc2.2086; assay type: toxicity; conditions: human red blood cells (erythrocytes), read-out: TI
# How it was run: (§4)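 Therapeutic index = MHC divided by MIC. MHC is the lowest concentration giving >10% lysis of human RBC (1 h, 37 °C, 1-128 µM, A576). MIC is 95% growth inhibition by broth microdilution: bacteria in MHB 24 h at 37 °C; Candida in MOPS-buffered RPMI 1640 at (0.5–1) × 10^3 CFU mL−1, 48 h at 28 °C.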
# [13] = system: Salmonella typhimurium; assay: Antibacterial activity against Salmonella typhimurium C7731 measured after 24 hrs; assay type: functional, Salmonella enterica subsp. enterica serovar Typhimurium; how it was run: as §2
# [14] = system: Candida albicans; assay: Antifungal activity against Candida albicans cgmcc2.2086 measured after 48 hrs in presence of FeCl by broth microdilution method; assay type: functional
# [15] = system: Escherichia coli; assay: Antibacterial activity against Escherichia coli ATCC 25922 measured after 24 hrs; assay type: functional; how it was run: as §2
# [16] = Conformational stability in pH 7.4 sodium phosphate buffer assessed as absorption spectra at minimum dichroic band at 35 uM by CD spectra analysis; assay type: physicochemical; conditions: pH 7.4, 35 µM
# How it was run: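 CD spectra from 190 to 250 nm of peptide at 35 μM in 10 mM PBS, 30 mM SDS micelles or 50% TFE, recorded in a 1.0-mm quartz cell. Ellipticity was converted to mean residue ellipticity. Three independent scans, each averaged over more than 3 runs.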
# [17] = Therapeutic index, ratio of MHC10 for hemolytic activity in human RBC to MIC95 against Staphylococcus aureus ATCC 29213; assay type: toxicity; conditions: human red blood cells (erythrocytes), read-out: TI; how it was run: as §4
# [18] = system: Staphylococcus epidermidis; assay: Antibacterial activity against Staphylococcus epidermidis ATCC 12228 measured after 24 hrs; assay type: functional; how it was run: as §2
# [19] = system: Escherichia coli; assay: Antibacterial activity against Escherichia coli K88 measured after 24 hrs; assay type: functional; how it was run: as §2
# [20] = system: Escherichia coli; assay: Antibacterial activity against Escherichia coli UB1005 measured after 24 hrs; assay type: functional; how it was run: as §2
# [21] = system: Escherichia coli; assay: Antibacterial activity against Escherichia coli ATCC 25922 measured after 18 to 24 hrs in presence of MgCl2; assay type: functional
# [22] = system: Escherichia coli; assay: Bactericidal activity against Escherichia coli K88 incubated for 24 hrs followed by replating on agar plate and measured after overnight incubation; assay type: functional; conditions: for MBC: K88, 24 h, read-out: MBC>99.9; how it was run: as §3
# [23] = system: Staphylococcus epidermidis; assay: Bactericidal activity against Staphylococcus epidermidis ATCC 12228 incubated for 24 hrs followed by replating on agar plate and measured after overnight incubation; assay type: functional; conditions: for MBC: ATCC 12228, 24 h, read-out: MBC>99.9; how it was run: as §3
# [24] = Therapeutic index, ratio of MHC10 for hemolytic activity in human RBC to MIC95 against methicillin-resistant Staphylococcus aureus ATCC 43300; assay type: toxicity; conditions: human red blood cells (erythrocytes), read-out: TI; how it was run: as §4
# [25] = system: Candida albicans; assay: Antifungal activity against Candida albicans cgmcc2.2086 measured after 48 hrs in presence of KCl by broth microdilution method; assay type: functional
# [26] = Therapeutic index, ratio of MHC10 for hemolytic activity in human RBC to MIC95 against Candida parapsilosis cgmcc2.3989; assay type: toxicity; conditions: human red blood cells (erythrocytes), read-out: TI; how it was run: as §4
# [27] = system: Pseudomonas aeruginosa; assay: Bactericidal activity against Pseudomonas aeruginosa ATCC 27853 incubated for 24 hrs followed by replating on agar plate and measured after overnight incubation; assay type: functional; how it was run: as §3
# [28] = Salmonella enterica, C7731, 24 h
Substance,MIC95 [2],"MIC95 ([3]; cgmcc2.2086, 48 h)",MIC95 [4],MIC95 [5],MIC95 [6],MIC95 [8],"MIC95 ([9]; ATCC 27853, 24 h)","MIC95 ([10]; cgmcc2.1975, 48 h)",selectivity ratio [12],"MIC95 [13, 28]","MIC95 ([14]; cgmcc2.2086, 48 h)","MIC95 ([15]; ATCC 25922, 24 h)",Wavelength of minimum CD band [16],selectivity ratio [17],"MIC95 ([18]; ATCC 12228, 24 h)","MIC95 ([19]; K88, 24 h)","MIC95 ([20]; UB1005, 24 h)",MIC95 [21],selectivity ratio [24],"MIC95 ([25]; cgmcc2.2086, 48 h)",other results
H-AARIILRFRFR-NH2,4 µM,16 µM,2 µM,2 µM,64 µM,4 µM,> 128 µM,4 µM,50.8,4 µM,8 µM,8 µM,200 nm,128,2 µM,4 µM,4 µM,32 µM,128,8 µM,MBC [1]: 4 µM; MBC [7]: 4 µM; MBC [11]: 8 µM; MBC [22]: 8 µM; MBC [23]: 4 µM; selectivity ratio [26]: 50.8
H-AARIILRRRFR-NH2,8 µM,> 128 µM,32 µM,16 µM,128 µM,128 µM,> 128 µM,64 µM,3.17,8 µM,> 128 µM,8 µM,200 nm,13.4,16 µM,16 µM,16 µM,64 µM,13.4,128 µM,MBC [1]: 64 µM; MBC [7]: 64 µM; MBC [11]: 32 µM; MBC [22]: 32 µM; MBC [23]: 32 µM; selectivity ratio [26]: 3.17
H-AAKIILNPKFR-NH2,> 128 µM,> 128 µM,> 128 µM,> 128 µM,> 128 µM,> 128 µM,> 128 µM,> 128 µM,2,> 128 µM,> 128 µM,> 128 µM,200 nm,2,> 128 µM,> 128 µM,> 128 µM,> 128 µM,2,> 128 µM,selectivity ratio [26]: 2
POLYMYXIN B,2 µM,–,32 µM,32 µM,4 µM,64 µM,–,–,–,–,–,–,–,–,–,–,–,1 µM,–,–,MBC>99.9 [1]: 128 µM; MIC95 [3]: 32 µM; MBC>99.9 [7]: > 128 µM; MIC95 [9]: 2 µM; MIC95 [10]: > 128 µM; MIC95 ([13]; Salmonella enterica subsp. enterica serovar Typhimurium): 2 µM; MBC>99.9 [27]: 4 µM; MIC95 [14]: 32 µM; MIC95 [15]: 2 µM; MIC95 [18]: 32 µM; MIC95 [19]: 0.5 µM; MIC95 [20]: 1 µM; MBC>99.9 [22]: 1 µM; MBC>99.9 [23]: 64 µM; MIC95 [25]: 32 µM
